Ten molecules from ChEMBL document CHEMBL1124782, “DNA binding by antitumor anthracene derivatives” (J Med Chem, 1990) can be followed below.

Where only a bound is given, the exact number is not on record here.

The nature of series [1]: pKa value for amino group in the compound. Format: physicochemical. The method in brief: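 0.2 mmol of compound, as free base or dihydrochloride, was dissolved in 0.0392 N HCl to give 1 mequiv acid beyond full protonation of the amino groups. The solution was stirred and titrated with 0.0242 N NaOH with pH monitoring. Macroscopic pKa was read at 0.5 equiv base per functional group. Poorly soluble material was titrated in very dilute solution.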

Series [2] relates to Nucleic Acid. In words: Apparent binding constant (McGhee-von Hippel) was determined by using spectrophotometric titration. Format: nucleic-acid assay. The following applies: Bos taurus. Summed up:
(§1)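 Calf thymus DNA (<3% protein) titrated by UV-visible absorbance in 0.1 M NaCl, 0.01 M sodium phosphate, 0.001 M EDTA, pH 7.0. Drug stock about 2×10^-4 M. DNA prepared fresh at 5×10^-4 M (base pairs) for each titration. Free and bound drug extinction coefficients came from Beer's law plots. Bound/free data were fitted by McGhee-von Hippel equations or by a cubic spline derivative analysis.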

In series [3] the test system is Nucleic Acid. In words: Cubic spline relative binding strength was determined by using spectrophotometric titration. Format: nucleic-acid assay. The following applies: Bos taurus. The method in brief:
as §1

For series [4], the system named is Nucleic Acid. In words: (§2) delta Tm value is the difference between Tm(melting temperature) for calf thymus DNA with drug and without drug(Tm = 71 degree C for DNA alone). It is filed as nucleic-acid assay. The following applies: Bos taurus.
Series [5] deals with Nucleic Acid. The series is described as §2. The following applies: Bos taurus. Format: functional.

Regarding `CN(C)CCNCc1c2ccccc2c(CNCCN(C)C)c2ccccc12`, the pKa was 3.9 in series [1] (read-out: pKa1), 5.35 in series [1] (read-out: pKa2), 8.4 in series [1] (read-out: pKa3) and 9.4 in series [1] (read-out: pKa4). For the same molecule, the K app in series [2] came to 0.1 µM⁻¹. The Relative binding in series [3] was 0.75. Moreover, the ΔTm in series [4] turned out to be 12 °C.

As to `C(=N\NC1=NCCN1)/c1c2ccccc2c(/C=N/NC2=NCCN2)c2ccccc12` [BISANTRENE], in series [1] (read-out: pKa1), the pKa worked out at 6.8. The K app in series [2] was 9.03 µM⁻¹. Besides, in series [3], the Relative binding turned out to be 1.03. For the same molecule, the ΔTm in series [4] is 19 °C.

As to `CC(C)N(CCNCc1c2ccccc2c(CNCCN(C(C)C)C(C)C)c2ccccc12)C(C)C`, in series [5], the ΔTm was determined as 9 °C.

For `CN1CCN=C1/C=C/c1c2ccccc2c(/C=C/C2=NCCN2)c2ccccc12`, the K app in series [2] turned out to be 8.29 µM⁻¹. The Relative binding in series [3] amounted to 1.08. Moreover, the ΔTm in series [4] is over 20 °C.

In the case of `CNCCN(C)Cc1c2ccccc2c(CN(C)CCNC)c2ccccc12`, in series [5], the ΔTm turned out to be 3 °C.

In turn, `OCCCCCNCc1c2ccccc2c(CNCCCCCO)c2ccccc12` registered a pKa in series [1] of 8. The K app in series [2] is 0.0532 µM⁻¹. This molecule showed a Relative binding in series [3] of 0.84. Moreover, the ΔTm in series [4] was 13 °C.

Consider `CCN1CCCC(NCc2c3ccccc3c(CNC3CCCN(CC)C3)c3ccccc23)C1` (stereo not given), for which the pKa in series [1] (read-out: pKa1) is 2.4; in series [1] (read-out: pKa2), 3; in series [1] (read-out: pKa3), 5.2; in series [1] (read-out: pKa4), 9.15. Also, the K app in series [2] was found to be 0.0605 µM⁻¹. In series [3], this molecule returned a Relative binding of 0.75. For the same molecule, the ΔTm in series [4] came to 16 °C.

Take `CN(C)CCN(C)Cc1c2ccccc2c(CN(C)CCN(C)C)c2ccccc12`: the pKa was determined as 3.1 in series [1] (read-out: pKa1), 4.2 in series [1] (read-out: pKa2), 8.45 in series [1] (read-out: pKa3) and 9.45 in series [1] (read-out: pKa4). Also, the ΔTm in series [5] was 1 °C.

`c1ccc2c(CNCCN3CCOCC3)c3ccccc3c(CNCCN3CCOCC3)c2c1`: the pKa in series [1] (read-out: pKa1) turned out to be 3.85; in series [1] (read-out: pKa2), 6.3; in series [1] (read-out: pKa3) it was 7.5; in series [1] (read-out: pKa4), 8.5. Further, in series [5], the ΔTm was 5 °C.

For the molecule `NCCNCc1c2ccccc2c(CNCCN)c2ccccc12`, the K app in series [2] is 0.27 µM⁻¹. The molecule further gave a Relative binding in series [3] of 0.75. For the same molecule, in series [4], the ΔTm was 14 °C.

For orientation: ΔTm means the change in melting temperature against a reference sample.
